NPY1 pot ag = human NPY-Y1 potentiation or agonism, primary screen | NPY-Y1 expressing cells, potentiator/agonist activation | activation, % at 3.6 µM | 220,000 compounds, 0.37% hits | AID 1304; in the data active means activation above about 33%, passing the limit was not always enough;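 further: cells stimulated with NPY at EC10 then isoproterenol at EC100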
Target sequence (P25929 whole entry, looked up): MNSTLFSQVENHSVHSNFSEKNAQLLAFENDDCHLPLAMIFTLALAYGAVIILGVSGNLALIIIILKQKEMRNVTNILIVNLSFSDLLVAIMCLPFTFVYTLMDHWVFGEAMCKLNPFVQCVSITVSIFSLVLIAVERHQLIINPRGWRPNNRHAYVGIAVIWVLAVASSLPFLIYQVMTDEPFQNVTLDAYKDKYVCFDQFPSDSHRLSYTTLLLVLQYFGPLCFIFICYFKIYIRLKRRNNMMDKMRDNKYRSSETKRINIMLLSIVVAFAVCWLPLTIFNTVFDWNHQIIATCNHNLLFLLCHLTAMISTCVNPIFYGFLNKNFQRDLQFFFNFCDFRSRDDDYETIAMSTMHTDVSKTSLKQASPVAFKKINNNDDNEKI
Rad51 HR inh = blocks human Rad51 in homologous recombination; 200,000 compounds, 0.085% hits; hRad51 DNA strand exchange, fluorescence dequenching; inhibition, % at 10 µM; AID 1385;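 active means inhibition above 40% at the single screening dose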
Target sequence (Q06609 whole entry, looked up): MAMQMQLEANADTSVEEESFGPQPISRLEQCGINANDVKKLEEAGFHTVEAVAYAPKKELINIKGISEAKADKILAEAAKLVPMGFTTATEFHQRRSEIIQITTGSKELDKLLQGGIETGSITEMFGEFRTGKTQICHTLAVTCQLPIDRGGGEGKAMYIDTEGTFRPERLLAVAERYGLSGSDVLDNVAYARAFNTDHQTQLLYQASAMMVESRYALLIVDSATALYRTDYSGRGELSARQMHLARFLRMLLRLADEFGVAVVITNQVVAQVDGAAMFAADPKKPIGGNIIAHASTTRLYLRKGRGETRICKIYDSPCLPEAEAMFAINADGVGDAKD
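Material: Human Rad51 nucleoprotein filaments preassembled on unlabelled ssDNA | Also added: Labelled 47-mer dsDNA for strand exchange | Dosing: Single dose, 10 µM final compound | Schedule: 30-min compound preincubation and 15-min exchange, both room temperature | Technique: Fluorescence dequenching at 485/520 nm | Measure: Percent inhibition relative to plate controls and blanks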
NPY-Y1 antag = antagonists of human neuropeptide Y receptor Y1. HEK293-CNG Y1 cells, membrane potential fluorescence; NPY at EC95, then isoproterenol. inhibition, % at 3.6 µM. 200,000 compounds, 1% hits. AID 1040;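 active means inhibition above the campaign mean inhibition of all tested compounds plus 3 SD, cut at about 20% in these data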
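Assay system: HEK293 Y1/CNG channel cell line; Doses: single compound dose of 3.6 µM, 0.4% DMSO; Timing: dye 3 h, compound 60 min room temperature, stimulation 45 min; Technique: Membrane-potential fluorescent dye readout; Measure: % inhibition of NPY effect.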
NPY-Y2 PAM-ag = potentiators or agonists of human neuropeptide Y receptor Y2 | P49146 | cells expressing NPY-Y2, potentiator/agonist read-out | activation, % at 3.6 µM | 220,000 compounds, 0.45% hits; in the data active means activation above about 27%;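 further: cells stimulated with NPY near EC25 plus isoproterenol at EC100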
NPY-Y2 antag = NPY-Y2 (human) receptor antagonism. P49146. NPY-Y2 expressing cells, antagonist mode. inhibition, % at 2.7 µM. 140,000 compounds, 0.99% hits. AID 793
Measles CPE = protection of cells from measles virus. Measles virus-infected cells, CPE protection, absorbance. protection (pct of control), % at 4 µM. 140,000 compounds, 1.5% hits; in the data active means protection mostly above about 24%, no sharp cut-off; inactive means mostly below about 26%
NPY-Y1 ant conf = confirmation of human neuropeptide Y receptor Y1 antagonists; shares compounds with NPY-Y1 antag; HEK293-CNG NPY-Y1, membrane potential fluorescence, cAMP; NPY challenge against isoproterenol-raised cAMP; inhibition, % at 3.6 µM; 1,200 compounds, 21% hits; AID 1254; in the data active means inhibition above about 20%
NPY2 antag ctr = human NPY-Y2 antagonism in NPY-Y1 counter-screen; inhibition, % at 3.6 µM; AID 1255; shares compounds with NPY-Y1 antag; 1,200 compounds, 28% hits; HEK293 NPY-Y2 CNG membrane potential fluorescence; cells given NPY, then isoproterenol
Each line names hits and unclear results; the compound was inactive in the other large screens (follow-up assays come after a bar, where shown). Shown are actives, neighbours in structure and some others; about 2.8% of the full set was active somewhere. Unless noted, no stated cut-off is given here; in the data, active means inhibition above about 17%; inactive means the rest.

Nn1c(SC/C=C/c2ccccc2)nnc1-c1ccccn1	none
COC(=O)C1=C(Nc2ccc(C)cc2)C=C(C)C(C(=O)OC)C1c1cccc(OC)c1 (centres undefined)	NPY-Y1 antag 24 | NPY-Y1 ant conf inactive | NPY2 antag ctr inactive
CCC(=O)N1CCN(c2ccccc2NC(=O)COc2cccc(C)c2)CC1	NPY-Y1 antag 20 | NPY-Y1 ant conf inactive | NPY2 antag ctr inactive
COC(=O)c1cc2c(ccn2-c2ccc(F)cc2)n1Cc1ccc(OC)cc1	NPY-Y1 antag 24 | NPY-Y1 ant conf inactive | NPY2 antag ctr inactive
O=C(CCl)Nc1cn(-c2ccccc2)nc1-c1ccc(F)cc1	none (no result: NPY-Y2 antag, Measles CPE)
Fc1ccc(Nc2c3c(nc4ccccc24)CCC3)cc1	NPY-Y1 antag 23 (no result: NPY-Y2 antag, Measles CPE) | NPY-Y1 ant conf inactive | NPY2 antag ctr inactive
CCOC(=O)Nc1nc(-c2ccccc2)c(C(=O)c2ccccc2)s1	NPY-Y1 antag 36 | NPY-Y1 ant conf inactive | NPY2 antag ctr 21
C/C(=N\NC(=O)CSCc1ccc([N+](=O)[O-])cc1)c1ccccc1O	none
CCN(CC)CCCNc1nc2ccccc2[nH]1	NPY-Y1 antag 30 | NPY-Y1 ant conf inactive | NPY2 antag ctr inactive
CCC(=O)N(CCC(Cc1ccccc1)c1ccc2c(c1)OCO2)Cc1ccccc1F (centres undefined)	NPY-Y1 antag 47 (no result: Rad51 HR inh) | NPY-Y1 ant conf inactive | NPY2 antag ctr inactive
CCCCNC(=S)N(C)/N=C/c1ccc2c(c1)OCO2	NPY-Y1 antag 22 | NPY-Y1 ant conf inactive | NPY2 antag ctr inactive
CCOC(=O)c1c(-c2ccc(OC)cc2)csc1NC(=O)COc1ccc2c(C)cc(=O)oc2c1	none
Cc1c(O)c(CN2CCCC2)cc2c3c(c(=O)oc12)CCC3	none
CCc1ccc(N2C(=O)CN(Cc3cccs3)C2=S)cc1	none (no result: NPY-Y2 antag, Measles CPE)
Cc1cc(=O)oc2cc(OCc3nnc(-c4ccccc4Br)o3)ccc12	NPY-Y1 antag 26 | NPY-Y1 ant conf inactive | NPY2 antag ctr inactive
O=C(NCCCN1CCOCC1)c1onc(CSc2ccc(F)c(F)c2)c1C(=O)NCCCN1CCOCC1	none (no result: NPY1 pot ag, NPY-Y1 antag, NPY-Y2 PAM-ag, NPY-Y2 antag, Measles CPE)
Cc1ccc(CN2C3=NCCN3c3ccccc32)cc1	none (no result: NPY-Y2 antag, Measles CPE)
CCC(=O)N(CCC(Cc1ccccc1)c1ccco1)Cc1ccco1 (centres undefined)	NPY-Y1 antag 42 (no result: NPY-Y2 antag, Measles CPE) | NPY-Y1 ant conf inactive | NPY2 antag ctr inactive
CCOC(=O)N1CCN(CC(O)COc2ccc(OC)cc2C(C)(C)C)CC1 (centres undefined)	none (no result: Rad51 HR inh)
CCn1c(C(=O)OC)cc2c1ccn2-c1ccc(F)cc1	NPY-Y1 antag 27 | NPY-Y1 ant conf inactive | NPY2 antag ctr inactive
CC(=O)N1CCN(c2ccccc2NC(=O)COc2cc(C)ccc2C(C)C)CC1	NPY-Y1 antag 22 | NPY-Y1 ant conf inactive | NPY2 antag ctr inactive
CC#CCN(CC#CC)S(=O)(=O)c1ccc(-n2cnnn2)c(OC)c1	NPY-Y1 antag 21 | NPY-Y1 ant conf inactive | NPY2 antag ctr inactive
CN1CCN(c2ccccc2NC(=O)COc2ccccc2)CC1	NPY-Y1 antag 21 | NPY-Y1 ant conf inactive | NPY2 antag ctr inactive
Cc1ccc(Nc2nc(-c3c(C)nc4ncccn34)cs2)cc1	NPY-Y1 antag 24 | NPY-Y1 ant conf inactive | NPY2 antag ctr inactive
Brc1ccc(-c2noc(COc3ccc4ccccc4c3)n2)o1	NPY-Y1 antag 29 | NPY-Y1 ant conf inactive | NPY2 antag ctr inactive
COc1ccc(C(C(=O)NC2CCCCC2)N(C(=O)CCl)c2ccc(C)cc2)cc1 (centres undefined)	none
CCNc1nc2ccccc2[nH]1	none
CCOC(=O)CC1C(=O)NCCN1C(=O)c1cc2c(=O)n3ccccc3nc2s1 (centres undefined)	NPY-Y1 antag 98 (no result: Rad51 HR inh) | NPY-Y1 ant conf inactive | NPY2 antag ctr inactive
Cc1cc(C)nc(NC(=O)CSc2ncccn2)n1	none (no result: NPY-Y2 antag, Measles CPE)
COc1ccc2c(c1)cc(C(=O)O)n2C	none
Cc1ccc(S(=O)(=O)N2CCN(C(=O)CSc3nc(N)cc(=O)[nH]3)CC2)c(C)c1	none (no result: NPY-Y2 antag, Measles CPE)
CCc1ccccc1NC(=O)/C(=C/c1ccco1)c1ccccc1	NPY-Y1 antag 22 | NPY-Y1 ant conf inactive | NPY2 antag ctr inactive
CCn1c(/C=C/N(C(C)=O)c2ccccc2)[n+](CCCS(=O)(=O)[O-])c2cc(Cl)c(Cl)cc21	none (no result: NPY-Y2 antag, Measles CPE)
O=C(O)C1C2C=CC(C2)C1C(=O)NCCCN1CCOCC1 (centres undefined)	none
Cn1nnnc1SCC(=O)N1c2ccccc2Sc2ccccc21	none
CCOc1ccccc1CN1CCN(C/C=C/c2ccc(OC)cc2)CC1CCO (centres undefined)	NPY-Y1 antag 25 (no result: Rad51 HR inh, NPY-Y2 antag, Measles CPE) | NPY-Y1 ant conf inactive | NPY2 antag ctr inactive
Cc1cc(-c2ccccc2)nc(Oc2cccc(C(F)(F)F)c2)c1S(C)(=O)=O	NPY-Y1 antag 29 | NPY-Y1 ant conf inactive | NPY2 antag ctr inactive
CC1CCCC(NC(=O)CSc2ccc(F)cc2)C1C (centres undefined)	NPY-Y1 antag 67 (no result: NPY-Y2 antag, Measles CPE) | NPY-Y1 ant conf inactive | NPY2 antag ctr inactive
CCC(=O)NS(=O)(=O)c1cccnc1Nc1ccccc1Cl	NPY-Y1 antag 24 (no result: Rad51 HR inh) | NPY-Y1 ant conf 22 | NPY2 antag ctr 19
COc1ccc(-c2cc(C(F)(F)F)n3nc(C(=O)NCc4ccco4)cc3n2)cc1	NPY-Y1 antag 24 | NPY-Y1 ant conf inactive | NPY2 antag ctr inactive
C=CCOC(=O)/C(=C\c1ccc(OC)cc1)NC(=O)c1ccco1	NPY-Y1 antag 89 (no result: Rad51 HR inh) | NPY-Y1 ant conf inactive | NPY2 antag ctr inactive
O=c1c2ccccc2nnn1Cc1cccc2ccccc12	none (no result: NPY-Y2 antag, Measles CPE)
COc1cc2cc(C(=O)O)n(C)c2c(OC)c1OC	NPY-Y1 antag 25 | NPY-Y1 ant conf inactive | NPY2 antag ctr inactive
Cc1cc(Oc2cc(N)cc([N+](=O)[O-])c2)ccc1Cl	none
CCCN(CCC)CCNC(=O)C1CCN(Cc2nc(-c3ccc(Cl)cc3)oc2C)CC1	NPY-Y1 antag 24 (no result: Measles CPE) | NPY-Y1 ant conf inactive | NPY2 antag ctr 28
O=C(COc1ccc(-c2ccccc2)cc1)NNC(=O)NC1CCCCC1	none (no result: NPY-Y2 antag, Measles CPE)
CCN(CC)S(=O)(=O)c1cccc(NC(=O)c2ccc(-n3nc(C)cc3C)cc2)c1	none
Cc1cc(C)c(C#N)c(SCC(=O)c2cc(C)n(CCc3ccccc3)c2C)n1	NPY-Y1 antag 24 | NPY-Y1 ant conf inactive | NPY2 antag ctr inactive
COc1ccc(-n2nc3c(c2NC(=O)c2c(-c4ccccc4Cl)noc2C)CS(=O)(=O)C3)cc1	NPY-Y1 antag 38 (no result: Rad51 HR inh) | NPY-Y1 ant conf inactive | NPY2 antag ctr inactive

High-throughput results from PubChem.
